Consider eleven compounds from ChEMBL document CHEMBL1129267, “Aryl 1-but-3-ynyl-4-phenyl-1,2,3,6-tetrahydropyridines as potential antipsychotic agents: synthesis and structure-activity relationships” (J Med Chem, 1996).

For assay [1], the system named is Mus musculus. In words: (§1) Compound was tested for the inhibition of locomotor activity (LMA)by administering Intraperitoneally in mouse. The class given is functional. Conditions: ip. The method in brief:
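Mice dosed ip, then tested immediately for 1 h in darkened cylindrical photobeam chambers. Percent inhibition of locomotor activity relative to vehicle-treated animals; ED50 derived from three to six doses, n = 6-18 animals/dose.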

In assay [2] the test system is Rattus norvegicus. In words: In vivo inhibition of locomotor activity in the rat following p.o. administration. Type of assay: functional. Conditions: po.
The target in assay [3] is T1, D(2) dopamine receptor (Rattus norvegicus, UniProt P61169). Nature of the assay: Binding affinity at Dopamine receptor D2 in rat striatal membrane by [3H]spiperone displacement. The class given is cell membranes, Striatum. An outline of the steps:
(§2)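 Rat striatal membranes; [³H]spiperone 0.2 nM final; nonspecific binding defined with (+)-butaclamol 1.0 µM final. Four to six concentrations, each run in triplicate; Ki obtained by nonlinear regression analysis.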

For another assay, the target named is D(3) dopamine receptor (Homo sapiens, UniProt P35462). Nature of the assay: Binding affinity against human Dopamine receptor D3 in CHO-K1 cells using [3H]spiperone as radioligand. Type of assay: cell-based.
D(3) dopamine receptor, sequence (P35462 whole entry): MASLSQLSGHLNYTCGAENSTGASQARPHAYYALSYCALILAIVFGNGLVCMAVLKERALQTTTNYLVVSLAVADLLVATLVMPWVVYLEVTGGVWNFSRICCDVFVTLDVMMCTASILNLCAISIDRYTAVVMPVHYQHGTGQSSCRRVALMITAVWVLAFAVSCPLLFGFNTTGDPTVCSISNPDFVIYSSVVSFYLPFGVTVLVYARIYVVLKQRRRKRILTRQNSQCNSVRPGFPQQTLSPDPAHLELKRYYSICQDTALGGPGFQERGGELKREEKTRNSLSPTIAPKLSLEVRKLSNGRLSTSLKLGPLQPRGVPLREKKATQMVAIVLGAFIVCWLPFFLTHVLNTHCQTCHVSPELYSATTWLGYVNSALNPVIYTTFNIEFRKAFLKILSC
Assay [4] has as its system Rattus norvegicus. In words: Percent decrease of the firing rate of rat substantia nigra DA neurons at a dose of 2.5 mg/kg ip. The class given is functional. The settings on record: route intraperitoneal.
Assay [5] relates to Rattus norvegicus. In words: Percent reversal of the increase on DOPA levels in the striatum of GBL-treated rats at a dose of 10 mg/kg ip. Type of assay: functional. Conditions: route intraperitoneal.
The test system of assay [6] is Mus musculus. The assay is described as §1. Type of assay: functional. The settings on record: ip. The source holds these as a separate data set.
In another assay the target is T2, D(4) dopamine receptor (Homo sapiens, UniProt P21917).
T2 sequence (P21917 whole entry): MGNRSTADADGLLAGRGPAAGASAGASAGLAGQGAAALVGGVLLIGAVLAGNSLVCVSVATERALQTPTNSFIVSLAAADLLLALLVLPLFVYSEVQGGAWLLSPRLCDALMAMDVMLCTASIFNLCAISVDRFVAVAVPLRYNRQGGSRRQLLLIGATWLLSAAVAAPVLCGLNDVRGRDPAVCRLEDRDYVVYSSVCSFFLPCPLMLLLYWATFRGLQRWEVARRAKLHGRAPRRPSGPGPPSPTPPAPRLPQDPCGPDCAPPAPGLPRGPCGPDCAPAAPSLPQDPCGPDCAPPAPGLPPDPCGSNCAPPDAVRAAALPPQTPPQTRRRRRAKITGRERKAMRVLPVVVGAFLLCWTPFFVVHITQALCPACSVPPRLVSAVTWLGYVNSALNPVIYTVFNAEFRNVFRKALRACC
In words: Binding affinity against human Dopamine receptor D4 in CHO-K1 cells using [3H]spiperone as radioligand. Type of assay: cell-based. The method in brief:
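Human D4.2 receptor expressed in CHO K1 cells; [³H]spiperone 0.2 nM final; nonspecific binding defined with haloperidol 1.0 µM final.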

Assay [7] addresses T1, D(2) dopamine receptor. In words: Compound was evaluated for their affinity against dopamine receptor D2 by displacing [3H]-spiperone in rat striatal membrane. Type of assay: cell membranes, Striatum. An outline of the steps: as §2
Assay [8] deals with D(2) dopamine receptor (Homo sapiens, UniProt P14416). Nature of the assay: […] Dopamine receptor D2 mitogenesis measured as [3H]thymidine incorporation in CHO p-5 cells expressing human D2 receptors. The method in brief: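 CHO p-5 cells transfected with human D2L are grown 2 days at 37 °C in medium with 10% calf serum, rinsed, and switched to serum-free medium plus compound in water. After 16-17 h, [³H]thymidine (1 µCi/well) is added for 4 h; cells are harvested onto filters and counted.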
D(2) dopamine receptor (Homo sapiens, UniProt P14416), sequence (P14416 whole entry): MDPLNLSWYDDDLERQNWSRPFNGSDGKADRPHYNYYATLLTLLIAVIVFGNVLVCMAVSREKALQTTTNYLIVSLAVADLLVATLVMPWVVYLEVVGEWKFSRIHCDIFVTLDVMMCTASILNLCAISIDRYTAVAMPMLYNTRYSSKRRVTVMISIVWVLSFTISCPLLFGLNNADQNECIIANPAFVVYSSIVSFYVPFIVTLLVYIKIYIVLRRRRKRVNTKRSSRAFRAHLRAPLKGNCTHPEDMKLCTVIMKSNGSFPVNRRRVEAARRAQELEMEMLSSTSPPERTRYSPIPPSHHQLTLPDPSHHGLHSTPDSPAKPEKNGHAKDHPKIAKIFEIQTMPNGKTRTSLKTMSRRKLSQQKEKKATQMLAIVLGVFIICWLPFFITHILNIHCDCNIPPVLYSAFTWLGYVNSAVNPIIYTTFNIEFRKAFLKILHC
For orientation: Dividing cells build labelled thymidine or BrdU into new DNA.

A further assay deals with D(1A) dopamine receptor (Rattus norvegicus, UniProt P18901). The class given is cell membranes, Brain, Membrane.
D(1A) dopamine receptor, sequence (P18901 whole entry): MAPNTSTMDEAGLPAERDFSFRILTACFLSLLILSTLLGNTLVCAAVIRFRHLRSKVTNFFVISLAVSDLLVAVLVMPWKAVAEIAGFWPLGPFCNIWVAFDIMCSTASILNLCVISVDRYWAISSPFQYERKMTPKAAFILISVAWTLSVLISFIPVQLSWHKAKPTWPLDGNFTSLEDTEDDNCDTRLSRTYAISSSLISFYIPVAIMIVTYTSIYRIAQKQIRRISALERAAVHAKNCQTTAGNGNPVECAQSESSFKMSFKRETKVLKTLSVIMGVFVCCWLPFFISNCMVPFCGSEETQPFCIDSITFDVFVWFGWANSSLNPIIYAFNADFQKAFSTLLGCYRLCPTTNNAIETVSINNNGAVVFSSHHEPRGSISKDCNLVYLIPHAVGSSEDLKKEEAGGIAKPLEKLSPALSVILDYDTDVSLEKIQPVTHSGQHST
The target of assay [9] is T1, D(2) dopamine receptor. In words: Binding affinity against Dopamine receptor D2 in CHO-K1 cells using radioligand [3H]NPA binding assay. The class given is cell-based.
The subject of another assay is Monkey. Nature of the assay: Compound was tested for inhibition of conditioned avoidance after administering perorally(po) in squirrel monkeys. Conditions: Cebidae, in Saimiri. Type of assay: functional.
Assay [10] has as its target T3, 5-hydroxytryptamine receptor 1A (Rattus norvegicus, UniProt P19327).
T3 sequence (P19327 whole entry): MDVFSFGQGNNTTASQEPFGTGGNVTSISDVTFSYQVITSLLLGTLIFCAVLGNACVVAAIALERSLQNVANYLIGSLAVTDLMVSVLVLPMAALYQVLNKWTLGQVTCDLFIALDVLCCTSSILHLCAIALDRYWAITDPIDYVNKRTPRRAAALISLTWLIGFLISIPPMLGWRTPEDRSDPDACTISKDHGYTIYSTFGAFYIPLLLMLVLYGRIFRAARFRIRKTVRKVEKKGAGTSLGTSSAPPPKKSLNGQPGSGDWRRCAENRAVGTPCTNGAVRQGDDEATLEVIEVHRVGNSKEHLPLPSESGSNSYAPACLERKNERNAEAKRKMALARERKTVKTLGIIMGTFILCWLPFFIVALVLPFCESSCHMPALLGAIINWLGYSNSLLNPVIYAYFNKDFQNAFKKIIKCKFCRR
Nature of the assay: Binding affinity against serotonin 5-hydroxytryptamine 1A receptor using radioligand [3H]8-OH-DPAT binding assay. An outline of the steps:
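Rat hippocampal membranes labelled with [³H]-8-OH-DPAT (0.4 nM final); nonspecific binding with 8-OH-DPAT (1 µM).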

T1 sequence (P61169 whole entry): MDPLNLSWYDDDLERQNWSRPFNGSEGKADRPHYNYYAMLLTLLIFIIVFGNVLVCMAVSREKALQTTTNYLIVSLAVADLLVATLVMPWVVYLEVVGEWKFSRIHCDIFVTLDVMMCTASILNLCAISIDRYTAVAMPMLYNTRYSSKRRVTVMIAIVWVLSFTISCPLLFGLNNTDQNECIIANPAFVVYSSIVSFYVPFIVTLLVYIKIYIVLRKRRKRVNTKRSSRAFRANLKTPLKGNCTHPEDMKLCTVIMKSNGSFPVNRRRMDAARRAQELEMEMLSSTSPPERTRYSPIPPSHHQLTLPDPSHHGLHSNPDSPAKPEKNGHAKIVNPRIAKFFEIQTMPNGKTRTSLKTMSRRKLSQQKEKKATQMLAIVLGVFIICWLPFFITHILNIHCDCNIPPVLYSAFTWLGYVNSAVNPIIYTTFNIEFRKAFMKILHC

As to `C(#Cc1cccnc1)CCN1CCN(c2ccccn2)CC1`, the ED50 (usually the dose that gives a 50% effect, or the effect in half of the subjects) in the assay on Mus musculus [1] was 2.2 mg/kg; in the assay with Rattus norvegicus [2], greater than 30 mg/kg.

`C(#Cc1cnc2ccccc2c1)CN1CC=C(c2ccccc2)CC1`: the Ki (in general, the equilibrium dissociation constant of an inhibitor or competing ligand from its target) at D(2) dopamine receptor [3] is greater than 10 µM. The ED50 in the assay on Mus musculus [1] was greater than 30 mg/kg.

Regarding `Oc1ccc2[nH]cc(CCCCN3CC=C(c4ccccc4)CC3)c2c1` [ROXINDOLE], the Ki on D(2) dopamine receptor [3] was 0.0091 µM; at D(3) dopamine receptor, 0.0004 µM; at D(4) dopamine receptor, 0.024 µM. Moreover, the figures for the ED50 in the assay on Rattus norvegicus [2] and in the assay with Mus musculus [6] were 12.8 mg/kg and 0.2 mg/kg, respectively. The results for the Decrease in the assay with Rattus norvegicus [4] and in the assay with Rattus norvegicus [5] were 100% and 64%, respectively.

In turn, `Nc1ccccc1C#CCCN1CC=C(c2ccccc2)CC1` had a Ki on D(2) dopamine receptor [7] of 0.183 µM. For the same compound, the figures for the ED50 in the assay with Mus musculus [1] and with Rattus norvegicus [2] were 1.6 mg/kg and 23.9 mg/kg, respectively.

With `C(#Cc1cccnc1)CCCN1CC=C(c2ccccc2)CC1`, at D(2) dopamine receptor [3], affinity was put at a Ki of 0.056 µM. Also, in the assay with Rattus norvegicus [2], the ED50 was 4.3 mg/kg.

As to `C(#Cc1cccnc1)CCN1CC=C(c2cccs2)CC1`, affinity at D(2) dopamine receptor [3] was put at a Ki of 0.255 µM. Further, the median effective dose (ED50) turned out to be 0.86 mg/kg with Mus musculus [1] and 5 mg/kg in the assay with Rattus norvegicus [2].

Regarding `Nc1ccc(C#CCCN2CC=C(c3ccccc3)CC2)cn1`, the Ki was 0.033 µM on D(2) dopamine receptor [3]; greater than 10 µM on D(1A) dopamine receptor; 0.007 µM at D(3) dopamine receptor; 0.019 µM on D(2) dopamine receptor [9]; 0.632 µM in assay [10]; 0.278 µM at D(4) dopamine receptor. The EC50 – broadly, the concentration needed to bring the measured effect to its halfway point – at D(2) dopamine receptor [8] was 0.0005 µM. Moreover, the values for the ED50 in the assay with Monkey, with Rattus norvegicus [2] and with Mus musculus [6] were 2.8 mg/kg, 2.5 mg/kg and 0.06 mg/kg, respectively. In addition, in the assay on Rattus norvegicus [4], the Decrease amounted to 63%.

At D(2) dopamine receptor [3], `C(#Cc1ccc2c(c1)OCCO2)CCN1CC=C(c2ccccc2)CC1` registered a Ki of 0.127 µM. Further, the ED50 was greater than 30 mg/kg with Rattus norvegicus [2] and 2.2 mg/kg in the assay with Mus musculus [6].

In the case of `C(#Cc1cnc2ccccc2c1)CCN1CC=C(c2ccccc2)CC1`, the Ki at D(2) dopamine receptor [3] amounted to 0.03 µM.

Compound `C(#Cc1cccnc1)CCN1CCN(c2ncccn2)CC1` gave a Ki on D(2) dopamine receptor [3] greater than 10 µM. The compound further showed an ED50 with Mus musculus [6] greater than 30 mg/kg.

At D(2) dopamine receptor [3], `C(#Cc1ccc2[nH]ccc2c1)CCN1CC=C(c2ccccc2)CC1` displayed a Ki of 0.193 µM. In addition, the ED50 was 5.2 mg/kg in the assay with Rattus norvegicus [2] and 1.2 mg/kg with Mus musculus [6].
